According to paper PMC9064899 (The FEBS journal, 2021):
Numbering of substitutions follows the chain as printed.

How the values were obtained:
[1] = system: mutant zebrafish; details: L65Q mutant zebrafish; cited from earlier work
[2] = system: UBIAD1-deficient FIXgla-PC/HEK293 reporter cells; assay: VKD carboxylation of FIXgla-PC supported by K vitamins in UBIAD1-knockout cells; assay type: cell-based, human; details: for support of VKD carboxylation of reporter protein: UBIAD1-deficient (knockout) FIXgla-PC/HEK293 cells
How it was run: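 Ubiad1-knockout FIXgla-PC/HEK293 reporter cells were cultured for 24 h with increasing concentrations of vitamin K1, MK-4, vitamin K3, or menaquinones with 1–4 or 7 isoprene units. K vitamin stocks were made in polyethoxylated castor oil. Carboxylated FIXgla-PC was determined by ELISA, and half-maximal stimulation concentration (EC50) came from curve fitting. Mean ± SD.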

[3] = system: FIXgla-PC/HEK293 reporter cells; assay: VKD carboxylation of reporter protein FIXgla-PC supported by K vitamins; assay type: cell-based, human; details: intact FIXgla-PC/HEK293 cells, 0.015 nM to 1000 nM, 24 hours
How it was run: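 Intact FIXgla-PC/HEK293 cells (stable reporter: protein C with factor IX Gla domain) were grown in DMEM/F12 with 10% FBS. They were incubated for 24 h with vitamin K1, MK-4, vitamin K3 or MK-1/2/3/4/7 at 0.015 nM to 1000 nM, from stocks in polyethoxylated castor oil. Carboxylated reporter was measured by ELISA (anti-carboxylated FIXgla capture, HRP anti-protein C, ABTS).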

[4] = target: T1, UBIAD1 G186R (Homo sapiens, UniProt Q9Y5Z9, G186R); assay: GGPP recognition by UBIAD1 variant; assay type: cell-based; details: 1 μM vitamin K3, statin-blocked mevalonate pathway
T1 sequence (Q9Y5Z9 1-338 G186R): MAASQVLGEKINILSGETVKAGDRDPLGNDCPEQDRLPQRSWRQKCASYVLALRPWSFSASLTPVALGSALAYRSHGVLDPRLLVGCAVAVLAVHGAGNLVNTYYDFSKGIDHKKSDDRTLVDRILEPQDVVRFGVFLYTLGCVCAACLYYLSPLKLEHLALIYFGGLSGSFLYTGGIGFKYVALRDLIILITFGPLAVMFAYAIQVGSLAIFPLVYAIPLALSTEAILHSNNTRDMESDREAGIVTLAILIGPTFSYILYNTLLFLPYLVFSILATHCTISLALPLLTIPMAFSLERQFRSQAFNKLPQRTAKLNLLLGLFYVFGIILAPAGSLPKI
How it was run: (§1)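 Ubiad1-knockout FIXgla-PC/HEK293 cells were transiently transfected with wild-type or mutant UBIAD1. At 24 h they were pre-treated with 10 μM atorvastatin for 3 h. They were then given 1 μM vitamin K3, 10 μM atorvastatin and increasing GGPP for 24 h. Carboxylated FIXgla-PC was read by ELISA, and GGPP EC50 came from a curve fit. Mean ± SD.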

[5] = target: T2, UBIAD1 K181A (Homo sapiens, UniProt Q9Y5Z9, K181A); assay: GGPP recognition by UBIAD1 variant; assay type: cell-based; details: 1 μM vitamin K3, statin-blocked mevalonate pathway
T2 sequence (Q9Y5Z9 1-338 K181A): T1 sequence (Q9Y5Z9 1-338 G186R) with K181A, R186G
How it was run: as §1

[6] = target: T3, UBIAD1 (Homo sapiens, UniProt Q9Y5Z9); assay: UBIAD1 activity with exogenous isoprenyl pyrophosphates in statin-blocked cells; assay type: cell-based; details: 1 μM vitamin K3, 10 μM atorvastatin or simvastatin, 20 μM GPP, FPP or GGPP
T3 sequence (Q9Y5Z9 1-338): T1 sequence (Q9Y5Z9 1-338 G186R) with R186G
How it was run: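 FIXgla-PC/HEK293 reporter cells were pre-incubated for 12 h with 10 μM atorvastatin or simvastatin to block endogenous isoprenyl pyrophosphate. Medium then contained 1 μM vitamin K3, statin (10 μM) and 20 μM GPP, FPP or GGPP as side-chain substrate. Carboxylated FIXgla-PC was quantified by ELISA and normalized to GGPP (100%). Mean ± SD, n=3 independent experiments.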

[7] = system: FIXgla-PC/HEK293 reporter cells; assay: Inhibition of vitamin K1-supported VKD carboxylation; assay type: cell-based, human; details: 5 μM vitamin K1 as substrate, 24 hours
How it was run: (§2)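 HEK293 cells stably expressing FIXgla-PC (protein C whose Gla domain is replaced by that of factor IX), grown in DMEM/F12 with 10% FBS. Vitamin K stocks are made in polyethoxylated castor oil. Cells are cultured with vitamin K for 24 h. The medium is collected and used directly in an ELISA for carboxylated FIXgla-PC, with an anti-carboxylated FIX Gla-domain mAb, HRP anti-protein C and ABTS substrate.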

[8] = system: FIXgla-PC/HEK293 reporter cells; assay: Inhibition of vitamin K3-supported VKD carboxylation; assay type: cell-based, human; details: 1 μM vitamin K3 as substrate, 24 hours
How it was run: as §2

[9] = system: kidneys; details: kidneys of atorvastatin-treated mice; cited from earlier work

CC1=C(C/C=C(\C)CCC[C@H](C)CCC[C@H](C)CCCC(C)C)C(=O)c2ccccc2C1=O [vitamin K1, phylloquinone]
rescue of the vascular phenotype [1]: 6% | support of VKD carboxylation of reporter protein [2]: efficiently support VKD carboxylation

CC(C)=CCC/C(C)=C/CC/C(C)=C/CC/C(C)=C/CC1=C(C)C(=O)c2ccccc2C1=O [MK-4, menaquinone-4]
rescue of the vascular phenotype [1]: 58% | support of VKD carboxylation of reporter protein [2]: efficiently support VKD carboxylation | support of VKD carboxylation of reporter protein [3]: efficiently support VKD carboxylation

CC(C)=CCC/C(C)=C/CC/C(C)=C/CC/C(C)=C/CC/C(C)=C/CC/C(C)=C/CC/C(C)=C/CC1=C(C)C(=O)c2ccccc2C1=O [MK-7]
carboxylation efficiency relative to MK-4 ([2]; MK-7 higher than MK-4): about 3 fold | EC50 ([2]; read-out: EC50 (half-maximal stimulation concentration) of K vitamins for VKD carboxylation, UBIAD1-deficient FIXgla-PC/HEK293 cells): 2.3 nM | support of VKD carboxylation of reporter protein [3]: efficiently support VKD carboxylation

CC(C)=CCC/C(C)=C/CC/C(C)=C/CC/C(C)=C/COP(=O)(O)OP(=O)(O)O [GGPP, geranylgeranyl pyrophosphate]
increase of EC50 value of GGPP vs wild-type [4]: 5 fold | increase of EC50 value of GGPP vs wild-type [5]: 5 fold | support of VKD carboxylation as side chain source [6]: support VKD carboxylation

CC(C)=CCC/C(C)=C/COP(=O)(O)OP(=O)(O)O [GPP, geranyl pyrophosphate]
support of VKD carboxylation as side chain source [6]: support VKD carboxylation

CC(C)=CCC1=C(C)C(=O)c2ccccc2C1=O [MK-1]
support of VKD carboxylation of reporter protein [2]: unable to support VKD carboxylation

CCC(C)(C)C(=O)O[C@H]1C[C@@H](C)C=C2C=C[C@H](C)[C@H](CC[C@@H]3C[C@@H](O)CC(=O)O3)[C@H]21 [simvastatin]
effect on vitamin K1-supported carboxylation [7]: do not affect vitamin K1-supported carboxylation | inhibition of VKD carboxylation [8]: dose-response inhibition of VKD carboxylation

CC(C)c1c(C(=O)Nc2ccccc2)c(-c2ccccc2)c(-c2ccc(F)cc2)n1CC[C@@H](O)C[C@@H](O)CC(=O)O [atorvastatin]
reduction of MK-4 production [9]: ~ 45% | effect on vitamin K1-supported carboxylation [7]: do not affect vitamin K1-supported carboxylation | inhibition of VKD carboxylation [8]: dose-response inhibition of VKD carboxylation

CC(C)=CCC/C(C)=C/CC/C(C)=C/COP(=O)(O)OP(=O)(O)O [FPP, farnesyl pyrophosphate]
support of VKD carboxylation as side chain source [6]: support VKD carboxylation
